mIAP block – mouse IAP inhibition; purified mouse IAP, CDP-Star luminescence, 30 min; inhibition, % at 10 µM; actives 0.2% (n = 330,000);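 active = inhibition of at least 40% at 10 µM in the primary screen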;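 note: plate controls were DMSO with enzyme for no effect and no enzyme wells for full effect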
hIAP activ – increases human intestinal alkaline phosphatase activity; P09923; actives 0.16% (n = 330,000); AID 2524; activation factor at 10 µM; purified human IAP, CDP-Star luminescence, 30 min; hits give high values; 1 = vehicle-only enzyme, 0 = enzyme-free background;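 active = activation factor of the enzyme at least 2-fold when tested at 20 µM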
Target sequence (P09923 whole entry, looked up): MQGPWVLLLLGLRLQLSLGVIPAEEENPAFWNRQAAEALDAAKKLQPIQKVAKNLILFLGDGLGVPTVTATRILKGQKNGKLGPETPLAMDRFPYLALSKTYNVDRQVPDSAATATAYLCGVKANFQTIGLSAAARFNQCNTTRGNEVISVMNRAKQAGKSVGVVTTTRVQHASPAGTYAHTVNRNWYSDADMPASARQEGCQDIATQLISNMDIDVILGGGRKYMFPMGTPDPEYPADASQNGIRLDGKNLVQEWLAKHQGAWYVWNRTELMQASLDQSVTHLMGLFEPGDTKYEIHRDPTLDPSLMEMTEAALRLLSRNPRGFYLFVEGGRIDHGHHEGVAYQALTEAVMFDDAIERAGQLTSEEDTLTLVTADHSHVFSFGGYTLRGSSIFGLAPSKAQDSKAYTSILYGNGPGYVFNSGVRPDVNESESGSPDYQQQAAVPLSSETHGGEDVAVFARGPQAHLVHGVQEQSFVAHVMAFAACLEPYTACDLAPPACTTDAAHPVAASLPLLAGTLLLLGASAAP
bIAP inhibitor – blocks bovine intestinal alkaline phosphatase activity. purified bovine IAP, CDP-star luminescence, 30 min. inhibition, % at 20 µM. 190,000 tested, under 10 active. AID 1019;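 active = over 50% inhibition of intestinal alkaline phosphatase at 20 µM in the single-dose screen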
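Assay system – bovine IAP enzyme · Quantity – bovine IAP at 1/65,000,000 final dilution · Detection – CDP-star luminescence signal · Times – 30 min reaction at room temperature · Also added – CDP-star substrate at 30 µM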
bIAP activator – increases bovine intestinal alkaline phosphatase activity; purified bovine IAP, CDP-star luminescence, 30 min; hits give high values; fold of DMSO-control signal, blank-subtracted; activation factor at 20 µM; actives 0.17% (n = 200,000); AID 1016;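 active = activation factor of 2 or more at 20 µM, a signal rise over negative controls twice the positive control's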
mIAP activ – increases mouse intestinal alkaline phosphatase activity | activation factor at 10 µM | actives 0.24% (n = 330,000) | muIAP, CDP-Star luminescence, 30 min; hits give high values; 1 = vehicle-only enzyme signal, 0 = enzyme-free wells;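 active = activation factor of at least 2 at 20 µM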
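System: Mouse IAP enzyme | Also added: CDP-Star substrate | Dosing: Compounds dispensed in DMSO | Schedule: 30 min enzyme-substrate-compound incubation at room temperature | Technique: Chemiluminescence readout | Control set: DMSO-only wells and no-enzyme negative control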
hIAP block – blocks human intestinal alkaline phosphatase; P09923; actives 0.12% (n = 330,000); purified IAP, CDP-Star luminescence, 30 min; AID 2544; inhibition, % at 10 µM;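 active = inhibition reaching a set limit with compound at 10 µM in the primary screen, cut at about 35% in these data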;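 note: plate controls were DMSO wells with enzyme for no effect and no-enzyme buffer wells for full effect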
hIAP act confirm – human IAP activation confirmation; shares compounds with hIAP activ; purified IAP, CDP-Star luminescence, 30 min; hits give low values; activation (%Activity, negative = activation), % at 8.3 µM; actives 10% (n = 880); AID 434926;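 active = at least twofold enzyme activation in any of six single-dose repeats, which the averaged readout prints as negative percent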
* hit, by the source's call; · = no result given; + = active, no number. Hits are enriched below; roughly 0.77% of the tested compounds scored in any of these assays.

SMILES | mIAP block | hIAP activ | bIAP inhibitor | bIAP activator | mIAP activ | hIAP block | hIAP act confirm
Cc1ccn2cc(-c3ccc(O)c(O)c3)nc2c1 | 40 | 0.6 | · | · | 0.6 | 40* | -69
CCN1C(=O)/C(=c2\o/c(=C3\C=Cc4ccccc4N3CC)c(=O)n2CC)SC1=S | · | · | 38 | 0.6 | · | · | ·
CCCn1c(N/N=C(C)\C=C\c2ccccc2)nc2c1c(=O)[nH]c(=O)n2C | -14 | 2.3* | -101 | 2* | 1.1 | -125 | -28
C/C(=N\Nc1cccc2cccnc12)c1ccccc1O | 8 | 0.96 | 2 | 1 | 0.92 | 4 | ·
CC[C@H](C)[C@@H](C(=O)NCCCCCCCCCCC(=O)N1CCN(C(=O)OC(C)(C)C)CC1)n1cc(CCCCCNC(=O)OC(C)(C)C)nn1 | -150 | 0.99 | · | · | 2.5* | 0 | ·
Cc1cc(C)c2nc(SCC(=O)NNC(=O)c3ccco3)c(C)cc2c1 | 3 | 2* | -8 | 1.1 | 0.97 | -103 | -59*
CC(=O)N1c2ccc(S(=O)(=O)N3CCC(C(=O)Nc4cccc(Cl)c4)CC3)cc2CC1C (centres undefined) | -98 | 2* | · | · | 2 | -100 | -64
O=C(CSc1nc(-c2cccs2)cc(C(F)(F)F)n1)NCc1ccccc1 | 0 | 0.63 | 23 | 0.8 | 1 | 37* | 37
CCCCCCc1nc(C(N)=O)c2[nH]c(=O)n(-c3ccccc3F)c2n1 | -9 | 2.1* | · | · | 1.1 | -110 | -15
Oc1cccc(/C=N/Nc2nn3cnnc3c3ccccc23)c1 | -5 | 0.94 | · | · | 1 | 6 | ·
Cn1c(C(=O)N2CCC(C(N)=O)CC2)cc2cc(Cl)ccc21 | 0 | 0.95 | · | · | 1 | 5 | ·
O=C1/C(=C/c2ccc(O)cc2)SC(=S)N1CC1CCCO1 (centres undefined) | 31 | 0.62 | · | · | 0.69 | 38* | 12
CCOc1ccccc1C(=O)NCC(=O)OCCOc1cccc(Cl)c1 | 1 | 0.98 | · | · | 0.99 | 2 | ·
COc1ccc(/C=N/NC(=O)c2ccc(O)cc2O)cc1CSc1ccccn1 | 30 | 1 | -14 | 1.1 | 0.7 | 0 | ·
O=C(NNC(=O)c1n[nH]c(=O)c2ccccc12)c1ccc(Br)cc1 | 15 | 2.1* | · | · | 0.85 | -113 | -12
O=C(/C=C/c1cccs1)NC(=S)NNC(=O)c1ccccc1O | 30 | 2.4* | -34 | 1.3 | 0.69 | -137 | 28
CC(=O)N1CCN(C(=O)COc2ccc(Br)cc2)CC1 | 3 | 1.1 | 2 | 1 | 0.97 | -12 | ·
Cc1ccc(NC(=O)NNC(=O)c2cc3ccccc3cc2O)cc1 | 4 | 2.1* | · | · | 0.96 | -112 | -70*
COc1ccc(N(C(=O)Cn2nnc(-c3ccc(C)o3)n2)C(C(=O)NC2CCCC2)c2ccncc2)cc1 (centres undefined) | -4 | 0.95 | · | · | 1 | 5 | ·
COc1ccc(C(C(=O)NC2CCCC2)N(C(=O)c2snc(-c3ccc(F)cc3)c2N)c2ccc(F)cc2)cc1 (centres undefined) | 8 | 1.1 | 5 | 0.9 | 0.92 | -6 | ·
CC(Sc1ccc(Cl)cc1)C(=O)NNC(=O)c1ccccc1O (centres undefined) | 18 | 2.5* | · | · | 0.82 | -148 | -20
CCOc1cc(/C=C2\SC(=S)N(N3CCOCC3)C2=O)ccc1O | 38 | 0.61 | · | · | 0.62 | 39* | -33
Cc1ccc(N(C(=O)c2ccn[nH]2)C(C(=O)NC2CCCC2)c2cccs2)cc1 (centres undefined) | -96 | 3* | -17 | 1.2 | 2 | -203 | -54
Cc1ccc(S(=O)(=O)Cn2nnnc2C(C(C)C)N2CCC(O)CC2)cc1 (centres undefined) | 3 | 1.2 | · | · | 0.97 | -20 | ·
CN(CC(=O)Nc1ccccc1Cl)C(=O)CN1C(=O)C2CC=CCC2C1=O (centres undefined) | 2 | 0.89 | · | · | 0.98 | 11 | ·
SMILES | mIAP block | hIAP activ | bIAP inhibitor | bIAP activator | mIAP activ | hIAP block | hIAP act confirm
Cc1ccc(F)cc1NC(=O)CSCc1nc2sc(C)c(C)c2c(=O)[nH]1 | 4 | 1.2 | · | · | 0.96 | -19 | ·
COc1ccc(NC(=O)c2cc(-c3cc(C)c(C)cc3O)n[nH]2)c(OC)c1 | -4 | 2.1* | · | · | 1 | -112 | -19
COc1ccccc1N(C)S(=O)(=O)c1ccc(Cl)c(C(=O)NNC(=O)c2ccccc2O)c1 | 38 | 2.3* | · | · | 0.62 | -134 | 59
COc1ccccc1NS(=O)(=O)c1cccc(C(=O)N/N=C(\C)c2ccc3c(c2)OCCO3)c1 | 0 | 1.1 | 3 | 1 | 1 | -12 | ·
C/C(=N/NC(=O)c1cc(-c2ccc(Br)s2)[nH]n1)c1ccco1 | 5 | 2.1* | -4 | 1 | 0.95 | -114 | -3
Nc1nc(NCCCN2CCOCC2)nc(Nc2cccc(F)c2)c1[N+](=O)[O-] | 12 | 0.64 | · | · | 0.88 | 36* | -18
COc1ccccc1C(=O)NNC(=O)c1csc(N2CCOCC2)n1 | 2 | 2* | · | · | 0.98 | -105 | 2
COc1cc(/C=C2/SC(=S)N(Cc3ccccc3)C2=O)ccc1O | 28 | 0.96 | · | · | 0.72 | 4 | ·
Cc1n[nH]c(C)c1S(=O)(=O)N1CCN(S(=O)(=O)c2cccc(F)c2)CC1 | 1 | 1 | · | · | 0.99 | -2 | ·
O=C(NCCCc1ccccc1)C1CC1 | -7 | 1.1 | · | · | 1.1 | -13 | ·
COc1ccc(/C=C/C2=CCN(Cc3ccc(OC)cc3)CC2)cc1 | 2 | 0.92 | 8 | 0.9 | 0.98 | 8 | ·
CCCCNC(=S)NNC(=O)c1ccco1 | 13 | 0.56 | 8 | 0.9 | 0.87 | 44* | 9
S=C(Nc1ccc(CN2CCCCC2)cc1)Nc1cccc(Cl)c1Cl | 18 | 1.1 | · | · | 0.82 | -5 | ·
CC(C)C(C(=O)O)N1C(=O)/C(=C/c2cccn2C)SC1=S (centres undefined) | · | · | -10 | 1.1 | · | · | ·
CCc1ccc(-n2c(SCC(=O)Nc3cc(C)[nH]n3)nc3[nH]ncc3c2=O)cc1 | 6 | 2.2* | -63 | 1.6 | 0.94 | -118 | -5
Cc1cc(C)cc(N(CC(=O)NC(C)(C)C)C(=O)CCC(=O)Nc2nccs2)c1 | -6 | 0.96 | · | · | 1.1 | 4 | ·
NC(=O)NC(=O)c1nccnc1C(=O)O | 14 | 1.2 | · | · | 0.86 | -16 | ·
COC(=O)c1ccc(C(=O)OC)c(NC(=O)Nc2ccc3c(c2)OCO3)c1 | 4 | 2.2* | 10 | 0.9 | 0.95 | -124 | +
COc1ccc2[nH]c(C(=O)N/N=C/c3ccc(O)cc3O)cc2c1 | 18 | 2* | · | · | 0.82 | -104 | -9
CC(C)(C)OC(=O)N1CCC(NC(=O)c2[nH]cnc2C(=O)Nc2ccon2)CC1 | 17 | 2.7* | · | · | 0.83 | -174 | 37
OC[C@@H]1[C@@H](c2ccccc2)C(c2ccc(F)cc2)=NN1c1ccccc1 | -84 | · | · | · | 1.8 | · | ·
O=C(NC(=S)NNC(=O)c1ccccc1O)c1cccs1 | 23 | 2* | · | · | 0.77 | -102 | -3
O=C(CCNS(=O)(=O)c1ccccc1C(F)(F)F)NNC(=O)c1csc(N2CCOCC2)n1 | 21 | 2.1* | · | · | 0.79 | -107 | 0
COc1ccc(-n2nc(C(=O)NCC(=O)Nc3ccc(F)cc3)c3ccccc3c2=O)cc1 | 6 | 0.97 | · | · | 0.94 | 3 | ·
